Assay results reported in ChEMBL document CHEMBL1255483, “Intra- and extracellular activities of dicloxacillin against Staphylococcus aureus in vivo and in vitro” (Antimicrob Agents Chemother, 2010).
Calls of active or inactive are those of the source. The rule behind the calls is not given here.

What was measured:
Staphylococcus aureus [1] = experiment: Bacteriostatic activity against Staphylococcus aureus E19977 infected in human THP-1 cells after 24 hrs; assay type: functional
Procedure, shortened: (§1)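 Human THP-1 macrophages were infected with opsonized S. aureus at 4 bacteria per macrophage for 45 min. Non-phagocytized bacteria were removed by washing and a brief incubation in PBS with gentamicin 50 mg/liter. Cells were then incubated up to 24 h with DCX over a wide range of extracellular concentrations. The read-out was Δlog CFU per mg cell protein versus time zero (n = 3), with sigmoidal fitting and Cstatic by interpolation.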

[2] = fT>MIC in Staphylococcus aureus E19977 infected NMRI mouse at 120 mg/kg administered every 6 hrs; assay type: functional
Procedure, shortened: (§2)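 Calculated percentage of 24 h at steady state that free plasma DCX exceeds the strain MIC (microdilution, pH 7.4). Concentrations were simulated from single subcutaneous dose plasma curves in NMRI mice (S. lutea bioassay), adjusted with a square-root model of concentration-dependent free fraction from ultrafiltration. The regimen was dosed subcutaneously in mice infected intraperitoneally with 10^7.4 CFU, and peritoneal CFU were read after 24 h of therapy.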

[3] = fT>MIC in Staphylococcus aureus E19977 infected NMRI mouse at 30 mg/kg administered every 2 hrs; assay type: functional; procedure, shortened: as §2
[4] = Ratio of fAUC (24 hrs) in NMRI mouse at 200 mg/kg administered every 6 hrs to MIC for Staphylococcus aureus E19977; assay type: functional
Procedure, shortened: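 Modeled free AUC over 24 h divided by the MIC, not measured directly. Single subcutaneous DCX doses were given to NMRI mice, and plasma was assayed by S. lutea bioassay. Noncompartmental analysis used trapezoidal mean points plus a fitted monoexponential extrapolated to 24 h. Free fraction came from a square-root fit to plasma ultrafiltration binding (10–400 mg/liter spike, 1 h, 37°C). The MIC was measured by broth microdilution at pH 7.4.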

[5] = fT>MIC in Staphylococcus aureus E19977 infected NMRI mouse at 80 mg/kg administered every 8 hrs; assay type: functional; procedure, shortened: as §2
[6] = Half-life in NMRI mouse at 30 mg/kg, sc; assay type: ADME, organism-based; set-up: dose 30 mg/kg, route subcutaneous; details: in vivo
Procedure, shortened: (§3)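 Single subcutaneous DCX doses given to NMRI mice. Blood was collected into EDTA tubes, and plasma drug was assayed by microbiological bioassay with S. lutea ATCC 9391 (detection limit 1.5 mg/liter, linear to 100 mg/liter). Values came from noncompartmental analysis. Terminal half-life was fitted monoexponentially to the last four time points. AUC24 combined the trapezoidal rule over mean points with exact integration of the fitted curve extrapolated to 24 h.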

[7] = fT>MIC in Staphylococcus aureus E19977 infected NMRI mouse at 160 mg/kg administered every 3 hrs; assay type: functional; procedure, shortened: as §2
Staphylococcus aureus [8] = experiment: Bacteriostatic activity against Staphylococcus aureus ATCC 25923 at MIC between 5 to 24 hrs; assay type: functional, organism-based
Procedure, shortened: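 Extracellular broth time- and concentration-kill test. The inoculum was ~10⁶ CFU/ml, exposed to a wide range of DCX concentrations, with CFU counted after 5 and 24 h. The read-out was Δlog CFU/ml versus time zero (mean ± SD, n = 3). A sigmoidal fit with slope 1 gave Emax and EC50. Cstatic was read by graphical interpolation as the concentration giving no change from the inoculum.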

[9] = AUC (24 hrs) in NMRI mouse at 300 mg/kg, sc; assay type: ADME, organism-based; set-up: time < 24 hr, dose 300 mg/kg, route subcutaneous; details: plasma; procedure, shortened: as §3
Staphylococcus aureus [10] = experiment: Bactericidal activity against Staphylococcus aureus ATCC 25923 infected in human THP-1 cells assessed as log change in bacterial count after 24 hrs; assay type: functional; procedure, shortened: as §1

In the case of `Cc1onc(-c2c(Cl)cccc2Cl)c1C(=O)N[C@@H]1C(=O)N2[C@@H]1SC(C)(C)[C@@H]2C(=O)O` [DICLOXACILLIN], the Activity (Staphylococcus aureus [1]) is reported as 0.89 mg/L, the “fT>MIC” value [2] is reported as 37.78% and the “fT>MIC” value [3] is reported as 45.83%. For the same molecule, the fAUC/MIC [4] was 411.61 h, the “fT>MIC” value [5] was 25% and the half-life [6] was 19 min. For the same molecule, the “fT>MIC” value [7] was 96.11%, the Activity (Staphylococcus aureus [8]) was “Active” and the AUC at 24 h [9] was 726 µg·h/mL. The Emax (Staphylococcus aureus [10]) was -1.19 deltalog10CFU/ml.
